# Screening results deposited in PubChem BioAssay by several laboratories.
# TDP2 absorb: TDP2 (human) inhibition, absorbance primary screen. recombinant TDP2, T5PNP hydrolysis, p-nitrophenol absorbance 415 nm. 370,000 compounds, 0.34% hits. inhibition, % at 12.8 µM. O95551;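 active = inhibition above the mean of all tested compounds plus 3 SD, set per campaign, cut at about 25% in these data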;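 also: 0% = DMSO with enzyme and 100% = buffer with substrate but no TDP2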
# Target sequence (O95551 whole entry, looked up): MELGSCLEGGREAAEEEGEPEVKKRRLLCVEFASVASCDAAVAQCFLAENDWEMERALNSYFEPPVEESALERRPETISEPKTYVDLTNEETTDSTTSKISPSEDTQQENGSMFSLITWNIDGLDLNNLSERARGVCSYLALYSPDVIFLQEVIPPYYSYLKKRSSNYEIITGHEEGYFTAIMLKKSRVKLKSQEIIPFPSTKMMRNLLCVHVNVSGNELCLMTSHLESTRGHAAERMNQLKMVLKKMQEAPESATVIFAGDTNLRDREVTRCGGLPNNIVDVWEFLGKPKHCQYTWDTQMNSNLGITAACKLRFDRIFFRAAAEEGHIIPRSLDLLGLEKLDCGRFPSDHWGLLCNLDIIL
#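 Assay system: Recombinant human TDP2 | Quantity: 120 nM TDP2 per well | Incubation: 2 h at 37 °C | Signal: Epi absorbance | Evaluation: Percent inhibition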
# Casp6 inh: caspase-6 (human) enzyme inhibition. purified caspase-6, Z-VEID-R110 cleavage fluorescence. inhibition, % at 12.5 µM. 350,000 compounds, 0.53% hits;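 active = mean inhibition across replicates at least about 35%, with every replicate also reaching that limit, limit read from the data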;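 also: 0% = median of neutral control wells and 100% = no fluorescence left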
# ARFGAP1 inhibitor: inhibitors of rat ARFGAP1; Q62848; Arfgap1-stimulated ARF1 GTP hydrolysis, GDP FP detection; 360,000 compounds, 0.26% hits; inhibition, % at 16.5 µM; AID 651572;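 active = inhibition above a per-plate limit, mean inhibition of low control wells plus 3 SD, cut at about 25% in these data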;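 also: 0% = DMSO wells with enzyme and 100% = wells lacking Arfgap1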
# Target sequence (Q62848 1-136 limits assumed): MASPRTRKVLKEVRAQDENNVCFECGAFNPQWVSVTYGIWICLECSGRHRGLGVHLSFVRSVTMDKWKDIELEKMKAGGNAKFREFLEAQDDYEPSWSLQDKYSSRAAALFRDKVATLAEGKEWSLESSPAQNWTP
#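 Replicates: Single well per compound | Assay system: Truncated rat Arfgap1 GAP domain | Control set: No-Arfgap1 wells (100%) versus DMSO full-reaction wells (0%) | Times: Enzyme reaction 120 min at 25 °C after 20 min preincubation | Reagent: Human ARF1(Δ1-17)-GTP substrate | Measured by: Tracer-displacement fluorescence polarization with EDTA stop, 620/688 nm | Measure: Percent inhibition of Arfgap1-stimulated GTP hydrolysis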
# ASAP1 GAP inh: inhibitors of human ASAP1 ArfGAP activity; Q9ULH1; ASAP1-stimulated ARF1 GTP hydrolysis, GDP FP detection; inhibition, % at 16.5 µM; 360,000 compounds, 0.19% hits; AID 624377; in the data active = inhibition above about 25%;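 also: 0% = vehicle with enzyme and substrate and 100% = no enzyme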
# LEDGF integ inh: blocks HIV-1 LEDGF/p75-dependent DNA integration; TR-FRET IN-LEDGF/p75 DNA integration, Eu/Cy5; AID 743269; inhibition, % at 3.7 µM; 370,000 compounds, 0.64% hits;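 active = inhibition above the screen-wide mean plus 3 SD, cut at about 13% in these data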;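 also: signal is the Cy5 over europium emission ratio at 671 and 618 nm; 0% = plate median of compound wells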
# The depositor's hits bear a star; . = not tested or not shown. This is a sample that favours compounds with a hit; in the whole collection about 1.3% have one here.
SMILES,TDP2 absorb,Casp6 inh,ARFGAP1 inhibitor,ASAP1 GAP inh,LEDGF integ inh
CCNc1nc(NC(C)C)nc(N(C#N)C(C)C(=O)N(C)C)n1 (stereo unspecified),-8,.,10,-8,0
Cn1c(C(=O)NCC2CCCO2)cc2c(=O)n(C)c3ccccc3c21 (stereo unspecified),5,3,-3,3,-2
COCCCNC(=O)CCNS(=O)(=O)c1ccc(C)cc1,2,.,-1,-2,-3
Cc1c(N=C2C=C(Br)C(=O)C(Br)=C2)c(=O)n(-c2ccccc2)n1C,61*,18,-10,11,57*
CCOc1ccc(OCCCC(=O)N2CCN(S(=O)(=O)c3ccc(Cl)cc3)CC2)cc1,1,-4,-4,-3,32*
O=C1/C(=C\c2ccco2)CCC/C1=C\c1ccco1,1,74*,-9,4,71*
CC1CCCCC12NC(=O)N(Cc1cc(=O)n3ccsc3n1)C2=O (stereo unspecified),10,42*,4,-6,-1
C[n+]1cccc2ccc3c(c21)OC(N)=C(C#N)C3c1ccccc1 (stereo unspecified),16,38*,8,-10,0
COC(=O)c1sc2cc(C(F)(F)F)cnc2c1-c1ccccn1,4,1,4,3,3
O=C(CSc1cn(CCNC(=O)c2ccccc2F)c2ccccc12)NCC1CCCO1 (stereo unspecified),19,-1,2,5,1
O=C(CCS(=O)(=O)c1ccc(Br)cc1)NCc1ccc(F)cc1,10,70*,-5,3,2
CCCN1CCN(CCCNC(=S)Nc2ccc(OC)cc2)CC1,-5,.,-3,-7,0
CCCn1c(N)c(C(=O)CN2CCN(S(=O)(=O)c3cccc(Cl)c3)CC2)c(=O)[nH]c1=O,-6,41*,-5,-5,1
Cc1ccc(S(=O)(=O)Oc2ccc(/C=C3\C(=N)N4N=C(S(C)(=O)=O)SC4=NC3=O)cc2)cc1,16,59*,-4,8,1
Cc1ccc(N(CC2CO2)S(=O)(=O)c2ccc(C)cc2)cc1 (stereo unspecified),-2,4,2,-13,-4
Cc1ccc(OCCSc2ncnc3sc(C)c(C)c23)cc1C,-1,.,-3,-1,2
C[C@@H]1CN([C@H](C)CO)C(=O)CCCn2nncc2CO[C@H]1CN(C)C(=O)c1ccncc1,8,-5,-4,-5,-1
[C-]#[N+][C@H](O[C@@H]1O[C@H](CO)[C@@H](O)[C@H](O)[C@H]1O)c1ccccc1,0,0,3,2,-5
CCS(=O)(=O)C1=NN2C(=N)/C(=C\c3ccc(OCCOc4cccc(OC)c4)c(OC)c3)C(=O)N=C2S1,2,45*,4,0,2
COCC(=O)N1[C@@H]2CN(C(=O)Nc3ccccc3F)c3ccccc3[C@@H]2[C@@H]1CO,.,36*,.,.,.
Cc1ccc(C(=O)c2coc3cc([N+](=O)[O-])c(O)c([N+](=O)[O-])c23)cc1,7,48*,-1,-8,5
CC1(C)CC(=O)C(C=Nc2ccc(O)cc2)=C(O)C1,2,-1,7,6,0
CC(C)(C)c1ccc(C2C(C#N)=C(N)Oc3n[nH]c(-c4cccnc4)c32)cc1 (stereo unspecified),36*,-1,2,-11,0
Cc1onc(-c2ccccc2)c1C(=O)N(Cc1ccco1)Cc1cccs1,7,47*,7,6,4
COc1ccc(OC)c(NC(=O)C(CC(=O)O)Cc2ccc(Cl)cc2)c1 (stereo unspecified),-2,.,20,-7,1
SMILES,TDP2 absorb,Casp6 inh,ARFGAP1 inhibitor,ASAP1 GAP inh,LEDGF integ inh
COc1ccc(N2CCN(C(=O)CCNS(=O)(=O)c3ccc(C)cc3)CC2)cc1,13,36*,-5,-15,0
O=C(O)c1ccc(N/N=C/C=C/c2ccc([N+](=O)[O-])o2)cc1,-3,75*,-14,-6,9
NC(=O)CC(NC(=O)Cc1ccc(Br)cc1)c1ccc(NC2CCC2)c([N+](=O)[O-])c1 (stereo unspecified),-7,2,-5,10,1
CC(C)C#Cc1ccc2c(c1)O[C@H](CN(C)CC1CCOCC1)[C@H](C)CN([C@H](C)CO)S2(=O)=O,.,-4,.,.,.
O=C(O)c1cc(O)c2c(c1)C(=O)c1cccc(O)c1C2=O,0,40*,5,-3,4
COc1cccc(C(C)(O)c2nc(-c3ccc(Cl)cc3)cs2)c1 (stereo unspecified),0,3,11,2,-4
CC(Cc1c[nH]c2ccccc12)C(=O)O (stereo unspecified),5,38*,3,0,3
O=C(Cc1ccccc1)N1C[C@@H]2[C@H](c3ccccc31)[C@H](CO)N2S(=O)(=O)c1ccccc1,.,2,.,.,.
O=c1ccc(-c2ccc(S(=O)(=O)Nc3cccc([N+](=O)[O-])c3)s2)n[nH]1,-3,36*,-5,13,0
Cc1cc2nc3s/c(=C/c4ccc(-c5ccccc5C(=O)O)o4)c(=O)n3c2cc1C,2,36*,6,-3,-5
Cc1ccccc1S(=O)(=O)N1[C@@H]2CNC[C@H]1[C@@H]2c1ccc(-c2ccc(C#N)cc2)cc1,.,40*,.,.,.
COc1ccccc1C(=O)NNS(=O)(=O)c1ccc(F)cc1,-4,1,-7,2,-1
Cc1cc(Cl)ccc1NC(=O)CCN1C(=O)C2CCCCC2C1=O (stereo unspecified),1,5,1,3,0
CCOc1ccc(C(=O)N2CCSC2=S)cc1,-7,.,-2,4,0
Cc1onc(-c2ccc(Cl)cc2Cl)c1-c1csc(N/N=C/c2ccccc2Cl)n1,-10,38*,-4,-22,3
CCCCn1c(N)c(N(CCOC)C(=O)CSc2nnc(-c3ccc(C(C)(C)C)cc3)n2N)c(=O)[nH]c1=O,-6,3,-2,-3,0
CN(C)CCCN(C(=O)c1ccc([N+](=O)[O-])s1)c1nc2cc3c(cc2s1)OCCO3,6,84*,3,17,0
O=C(N/N=C/C1CC=CCC1)c1ccc(Cl)cc1O (stereo unspecified),3,62*,7,12,-2
O=C1Cc2ccccc2C(=O)N1c1cccc(Cl)c1,4,35*,10,-7,-5
CCOC(=O)c1sc(=NC(=O)c2cccs2)n(C)c1C,-4,.,2,1,1
O=C(O)c1ccc(-n2nnc3ccccc32)c([N+](=O)[O-])c1,1,-3,-13,12,2
Cc1ccc[n+](-c2[nH]c(=O)sc2/C=N/NC(=O)c2ccccc2[O-])c1,-24,35*,5,16,3
COc1cccc(NC(=O)CN(C)C(=O)/C=C/c2ccc(S(=O)(=O)N3CCCCCC3)cc2)c1,-1,0,11,12,0
